Results taken from ChEMBL document CHEMBL4428054, “Synthesis of Fluorescent Binaphthyl Amines That Bind c-MYC G-Quadruplex DNA and Repress c-MYC Expression” (J Med Chem, 2016).
Activity calls are given as the source filed them. The calls are words filed in the database; no cut-off is given here.

Key:
unidentified [1] = assay: Selectivity for 5'-FAM and 3'-TAMRA-labeled c-MYC G-quadruplex (unknown origin) over 5'-FAM and 3'-TAMRA-labeled c-KIT2 G-quadruplex (unknown origin)
Quadruplex DNA [2] = assay: Stabilization of c-MYC G-quadruplex in human HeLa cells assessed as reduction in c-MYC mRNA level at 5 uM incubated for 24 hrs by RT-PCR method; type: cell-based; design: scale not given: the % may be the effect or the level left
Summary of the method: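 qRT-PCR on HeLa cells treated 24 h at 1.0, 2.5 or 5.0 μM. c-MYC mRNA was normalised to GAPDH and compared with 0.1% DMSO-treated control.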

Quadruplex DNA [3] = assay: Binding affinity to pre-annealed c-MYC G-quadruplex (unknown origin) assessed as hypochromacity at 20 uM in 10 mM Tris.HCl buffer containing 100 mM KCl at pH 7.4 by UV/Visible spectroscopy; type: nucleic-acid assay; conditions: unidentified
Summary of the method: (§1)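 UV–vis titration of 20 μM ligand with preannealed c-MYC quadruplex (0–1.4 equiv) in 100 mM KCl, 10 mM Tris·HCl, pH 7.4. Hypochromicity was followed at the 362 nm ligand band, because the 298 nm band overlaps DNA absorbance. Kd was fitted with the Hill 1 equation.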

Quadruplex DNA [4] = assay: Stabilization of 5'-FAM and 3'-TAMRA-labeled c-KIT1 G-quadruplex (unknown origin) assessed as change in melting temperature at 1 uM by FRET assay; type: nucleic-acid assay; conditions: unidentified
Summary of the method: (§2)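 FRET melting of dual-labelled (5′-FAM/3′-TAMRA) promoter quadruplexes or duplex in 60 mM potassium cacodylate buffer, pH 7.4. ΔTm is taken against ligand-free Tm. The ligand was tested across a concentration series. Maximum measurable Tm is 93 °C.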

Quadruplex DNA [5] = assay: Binding affinity to pre-annealed k-RAS G-quadruplex (unknown origin) in 100 mM KCl, 10 mM Tris.HCl at pH 7.4 by fluorescence spectroscopy relative to untreated control; type: nucleic-acid assay, unidentified
Summary of the method: (§3)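 Fluorescence titration in 100 mM KCl, 10 mM Tris·HCl, pH 7.4. Excitation was 350 nm and emission was read at the 430 nm maximum. Ligand (1 μM for c-MYC) was titrated with increasing quadruplex or ds DNA, up to 20 equiv. Change in intensity was scored, and Kd was derived from the titration curves.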

Quadruplex DNA [6] = assay: Stabilization of 5'-FAM and 3'-TAMRA-labeled c-MYC G-quadruplex (unknown origin) assessed as change in melting temperature at 1 uM in presence of 100 nM to 10 uM dsDNA by FRET assay; type: nucleic-acid assay; conditions: unidentified
Quadruplex DNA [7] = assay: Binding affinity to pre-annealed c-KIT1 G-quadruplex (unknown origin) in 100 mM KCl, 10 mM Tris.HCl at pH 7.4 by fluorescence spectroscopy relative to untreated control; type: nucleic-acid assay, unidentified; summary of the method: as §3
Quadruplex DNA [8] = assay: Stabilization of 5'-FAM and 3'-TAMRA-labeled c-KIT2 G-quadruplex (unknown origin) assessed as change in melting temperature at 1 uM by FRET assay; type: nucleic-acid assay; conditions: unidentified; summary of the method: as §2
dsDNA [9] = assay: Binding affinity to dsDNA (unknown origin) in 10 mM Tris.HCl buffer containing 100 mM KCl at pH 7.4 by UV/Visible spectroscopy; type: nucleic-acid assay
Quadruplex DNA [10] = assay: Binding affinity to pre-annealed c-KIT2 G-quadruplex (unknown origin) in 100 mM KCl, 10 mM Tris.HCl at pH 7.4 by fluorescence spectroscopy relative to untreated control; type: nucleic-acid assay, unidentified; summary of the method: as §3
Quadruplex DNA [11] = assay: Binding affinity to pre-annealed c-MYC G-quadruplex (unknown origin) in 100 mM KCl, 10 mM Tris.HCl at pH 7.4 by fluorescence spectroscopy relative to untreated control; type: nucleic-acid assay, unidentified; summary of the method: as §3
dsDNA [12] = assay: Stabilization of 5'-FAM and 3'-TAMRA-labeled dsDNA (unknown origin) assessed as change in melting temperature at 1 uM by FRET assay; type: nucleic-acid assay; summary of the method: as §2
[13] = Drug localization in nucleus of human HeLa cells at 5 uM incubated for 2 hrs by fluorescence microscopy; type: ADME, subcellular
Summary of the method: (§4)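 Intrinsic ligand fluorescence imaged by fluorescence microscopy in HeLa cells after 2 h at 5.0 μM. Merged images were used to assign nuclear versus cytoplasmic localisation.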

Quadruplex DNA [14] = assay: Stabilization of 5'-FAM and 3'-TAMRA-labeled c-KIT2 G-quadruplex (unknown origin) assessed as change in melting temperature at 1 uM in presence of 100 nM to 10 uM dsDNA by FRET assay; type: nucleic-acid assay; conditions: unidentified
Quadruplex DNA [15] = assay: Stabilization of 5'-FAM and 3'-TAMRA-labeled c-KIT1 G-quadruplex (unknown origin) assessed as change in melting temperature at 1 uM in presence of 100 nM to 10 uM dsDNA by FRET assay; type: nucleic-acid assay; conditions: unidentified
Quadruplex DNA [16] = assay: Binding affinity to c-MYC G-quadruplex (unknown origin) assessed as induction of chemical shift perturbations of imino protons by 1H-NMR spectroscopy; type: nucleic-acid assay; conditions: unidentified
Summary of the method: (§5)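 1D 1H NMR of c-MYC quadruplex DNA at different ligand:DNA ratios, monitoring imino and aromatic regions against partial signal assignments. Chemical shift perturbation or line broadening was noted separately at ratios below 1 and at ratios of 1 or above.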

Quadruplex DNA [17] = assay: Stabilization of 5'-FAM and 3'-TAMRA-labeled k-RAS G-quadruplex (unknown origin) assessed as change in melting temperature at 1 uM in presence of 100 nM to 10 uM dsDNA by FRET assay; type: nucleic-acid assay; conditions: unidentified
HeLa [18] = assay: Effect on GAPDH mRNA expression in human HeLa cells at 1 to 5 uM incubated for 24 hrs by RT-PCR method; type: ADME, cell-based
HeLa [19] = assay: Induction of apoptosis in human HeLa cells assessed as early apoptotic cells level at 5 uM incubated for 24 hrs by Annexin V-FITC staining based flow cytometry (reference value: 1.1%); type: functional
HeLa [20] = assay: Cell cycle arrest in human HeLa cells assessed as accumulation at S phase at 5 uM incubated for 24 hrs by propidium iodide staining based flow cytometry (reference value: 10.8%); type: functional
HeLa [21] = assay: Cytotoxicity against human HeLa cells incubated for 24 hrs by MTT assay; type: functional, cell-based
Summary of the method: (§6)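 MTT growth-inhibition assay in HeLa, A549 and mouse C2C12 cells. Cells given 0.1% DMSO served as control. IC50 values were reported.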

HeLa [22] = assay: Induction of apoptosis in human HeLa cells assessed as late apoptotic cells level at 5 uM incubated for 24 hrs by Annexin V-FITC staining based flow cytometry (reference value: 0.8%); type: functional
HeLa [23] = assay: Induction of apoptosis in human HeLa cells assessed as necrotic cells level at 5 uM incubated for 24 hrs by Annexin V-FITC staining based flow cytometry (reference value: 0.1%); type: functional
A549 = assay: Cytotoxicity against human A549 cells incubated for 24 hrs by MTT assay; type: functional, cell-based; conditions: A549, 24 h; summary of the method: as §6
dsDNA [24] = assay: Binding affinity to 20 equivalents of dsDNA (unknown origin) in 100 mM KCl, 10 mM Tris.HCl at pH 7.4 by fluorescence spectroscopy relative to untreated control; type: nucleic-acid assay; summary of the method: as §3
Quadruplex DNA [25] = assay: Binding affinity to c-MYC G-quadruplex (unknown origin) assessed as induction of line broadening of imino protons by 1H-NMR spectroscopy; type: nucleic-acid assay; conditions: unidentified; summary of the method: as §5
HeLa [26] = assay: Effect on GAPDH protein expression in human HeLa cells at 1 to 5 uM incubated for 24 hrs by Western blot method; type: ADME, cell-based
Summary of the method: (§7)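 Western blot of HeLa lysates after 24 h at 1, 2.5 or 5 μM, with DMSO control. c-MYC was probed, GAPDH served as loading control, and bands were quantified by densitometry.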

HeLa [27] = assay: Cell cycle arrest in human HeLa cells assessed as accumulation at G0/G1 phase at 5 uM incubated for 24 hrs by propidium iodide staining based flow cytometry (reference value: 61.5%); type: functional
Quadruplex DNA [28] = assay: Stabilization of 5'-FAM and 3'-TAMRA-labeled c-MYC G-quadruplex (unknown origin) assessed as change in melting temperature at 3 uM by FRET assay; type: nucleic-acid assay; conditions: unidentified; summary of the method: as §2
[29] = Drug localization in cytoplasm of human HeLa cells at 5 uM incubated for 2 hrs by fluorescence microscopy; type: ADME, subcellular; summary of the method: as §4
unidentified [30] = assay: Selectivity for 5'-FAM and 3'-TAMRA-labeled c-MYC G-quadruplex (unknown origin) over 5'-FAM and 3'-TAMRA-labeled k-RAS G-quadruplex (unknown origin)
Quadruplex DNA [31] = assay: Stabilization of c-MYC G-quadruplex in human HeLa cells assessed as reduction in c-MYC mRNA level at 5 uM incubated for 24 hrs by Western blot method; type: cell-based; design: scale not given: the % may be the effect or the level left; conditions: in the assay text read “c-MYC protein level” for “c-MYC mRNA level”; summary of the method: as §7
[32] = Selectivity for 5'-FAM and 3'-TAMRA-labeled c-MYC G-qudaruplex (unknown origin) over 5'-FAM and 3'-TAMRA-labeled c-KIT1 G-qudaruplex (unknown origin)
HeLa [33] = assay: Cell cycle arrest in human HeLa cells assessed as accumulation at G2/M phase at 5 uM incubated for 24 hrs by propidium iodide staining based flow cytometry (reference value: 25.5%); type: functional
Quadruplex DNA [34] = assay: Binding affinity to pre-annealed c-MYC G-quadruplex (unknown origin) assessed as increase in fluorescence intensity at 1 uM in 100 mM KCl, 10 mM Tris.HCl at pH 7.4 by fluorescence spectroscopy relative to untreated control; type: nucleic-acid assay; conditions: unidentified; summary of the method: as §3
Quadruplex DNA [35] = assay: Effect on parallel topology of c-MYC G-quadruplex (unknown origin) at 0 to 5 equivalent by CD spectroscopy; type: nucleic-acid assay; conditions: unidentified
Quadruplex DNA [36] = assay: Stabilization of 5'-FAM and 3'-TAMRA-labeled c-MYC G-quadruplex (unknown origin) assessed as change in melting temperature at 1 uM by FRET assay; type: nucleic-acid assay; conditions: unidentified; summary of the method: as §2
Quadruplex DNA [37] = assay: Binding affinity to pre-annealed c-MYC G-quadruplex (unknown origin) in 10 mM Tris.HCl buffer containing 100 mM KCl at pH 7.4 by UV/Visible spectroscopy; type: nucleic-acid assay, unidentified; summary of the method: as §1
dsDNA [38] = assay: Stabilization of 5'-FAM and 3'-TAMRA-labeled dsDNA (unknown origin) assessed as change in melting temperature at 5 uM by FRET assay; type: nucleic-acid assay; summary of the method: as §2
HeLa [39] = assay: Induction of apoptosis in human HeLa cells assessed as viable cell level at 5 uM incubated for 24 hrs by Annexin V-FITC staining based flow cytometry; type: functional
HeLa [40] = assay: Cell cycle arrest in human HeLa cells assessed as accumulation at subG1 phase at 5 uM incubated for 24 hrs by propidium iodide staining based flow cytometry (reference value: 2.2%); type: functional
C2C12 = assay: Cytotoxicity against mouse C2C12 cells incubated for 24 hrs by MTT assay; type: cell-based; conditions: C2C12, 24 h; summary of the method: as §6
Quadruplex DNA [41] = assay: Stabilization of 5'-FAM and 3'-TAMRA-labeled k-RAS G-quadruplex (unknown origin) assessed as change in melting temperature at 1 uM by FRET assay; type: nucleic-acid assay; conditions: unidentified; summary of the method: as §2

Selectivity ratio (unidentified [1]): 3 to 5
Activity (Quadruplex DNA [3]): 18%
ΔTm (Quadruplex DNA [4]): 9 °C
Kd (Quadruplex DNA [5]): 13 µM
Activity (Quadruplex DNA [6]): Active
Kd (Quadruplex DNA [7]): 19.4 µM
ΔTm (Quadruplex DNA [8]): 7 °C
Activity (dsDNA [9]): inactive
Kd (Quadruplex DNA [10]): 14.1 µM
Kd (Quadruplex DNA [11]): 21.4 µM
ΔTm (dsDNA [12]): 1 °C
Drug uptake [13]: Active
Activity (Quadruplex DNA [14]): Active
Activity (Quadruplex DNA [15]): Active
Activity (Quadruplex DNA [16]): Active
Activity (Quadruplex DNA [17]): Active
Activity (dsDNA [24]): inactive
Activity (Quadruplex DNA [25]): Active
ΔTm (Quadruplex DNA [28]): 23 °C
Drug uptake [29]: Active
Selectivity ratio (unidentified [30]): 3 to 5
Selectivity ratio [32]: 3 to 5
fold change (FC) (Quadruplex DNA [34]): 1.2
Activity (Quadruplex DNA [35]): inactive
ΔTm (Quadruplex DNA [36]): 15 °C
Kd (Quadruplex DNA [37]): 22.6 µM
Activity (dsDNA [38]): inactive
ΔTm (Quadruplex DNA [41]): 18 °C
Compound: CN(C)CCCNC(=O)c1ccc(Nc2ccc(-c3ccc(Nc4ccc(C(=O)NCCCN(C)C)cc4)c4ccccc34)c3ccccc23)cc1
Activity (Quadruplex DNA [2]): 27%
Activity (HeLa [18]): Non-Toxic
Activity (HeLa [19]): 37.9%
Activity (HeLa [20]): 5.3%
IC50 (HeLa [21]): 7.24 µM
Activity (HeLa [22]): 3.6%
Activity (HeLa [23]): 0.5%
IC50 (A549): ≥ 40 µM
Activity (HeLa [26]): Non-Toxic
Activity (HeLa [27]): 46.9%
Activity (Quadruplex DNA [31]): 36%
Activity (HeLa [33]): 8.6%
Activity (HeLa [39]): Active
Activity (HeLa [40]): 39.2%
IC50 (C2C12): ≥ 40 µM
